For eight molecules, zone of inhibition and IC50 results are on record in ChEMBL document CHEMBL3352152, “Indolylmethylene benzo[h]thiazolo[2,3-b]quinazolinones: synthesis, characterization and evaluation of anticancer and antimicrobial activities” (Bioorg Med Chem Lett, 2014).

What is called IC50 is the concentration that inhibits the measured activity by half.

Test [1] relates to Staphylococcus aureus. Nature of the test: Antibacterial activity against Staphylococcus aureus MTCC 96 at 30 ug/ml after 24 hrs by agar well diffusion assay. The test is classed as functional. The note with it: MTCC 96, 24 h, read-out: IZ. In outline: (§1)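 Agar well diffusion screen run in vitro against a bacterial panel: S. aureus and S. pyogenes (Gram-positive), P. aeruginosa and K. pneumoniae (Gram-negative). Streptomycin served as the reference standard drug.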

Test [2] deals with Streptococcus pyogenes. Nature of the test: Antibacterial activity against Streptococcus pyogenes MTCC 1926 at 30 ug/ml after 24 hrs by agar well diffusion assay. It is filed as functional. As to conditions: MTCC 1926, 24 h, read-out: IZ. In outline: (§2)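 Agar well diffusion screen against the two Gram-positive strains (S. aureus, S. pyogenes) and the two Gram-negative strains (P. aeruginosa, K. pneumoniae). Streptomycin was the reference drug. Activity was read as zone of inhibition (mm).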
For orientation: In agar diffusion tests the substance spreads into inoculated agar from a disc or well.

In test [3] the test system is Klebsiella pneumoniae. As to the kind of experiment: Antibacterial activity against Klebsiella pneumoniae MTCC 109 at 30 ug/ml after 24 hrs by agar well diffusion assay. The test is classed as functional. The note with it: MTCC 109, 24 h, read-out: IZ. In short, it runs like this:
as §1

Test [4] relates to Pseudomonas aeruginosa. As to the kind of experiment: Antibacterial activity against Pseudomonas aeruginosa MTCC 4673 at 30 ug/ml after 24 hrs by agar well diffusion assay. It is filed as functional. As to conditions: MTCC 4673, 24 h, read-out: IZ. In outline: as §2
Test [5] deals with Candida albicans. As to the kind of experiment: Antifungal activity against Candida albicans MTCC 183 at 150 ug/ml after 48 hrs by agar well diffusion method. It is filed as functional. The note with it: MTCC 183, 48 h, read-out: IZ. In short, it runs like this: (§3)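 Antifungal screen by agar well diffusion against C. albicans, C. glabrata, A. niger and A. parasiticus. Clotrimazole was the standard drug. Activity was recorded as zone of inhibition (ZOI, mm).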

In test [6] the test system is Nakaseomyces glabratus. As to the kind of experiment: Antifungal activity against Candida glabrata MTCC3019 at 150 ug/ml after 48 hrs by agar well diffusion method. It is filed as functional. As to conditions: MTCC3019, 48 h, read-out: IZ. In outline:
as §3

Test [7] has as its system Aspergillus niger. Nature of the test: Antifungal activity against Aspergillus niger MTCC 282 at 150 ug/ml after 48 hrs by agar well diffusion method. As to conditions: MTCC 282, 48 h, read-out: IZ. The test is classed as functional. In short, it runs like this: as §3
Test [8] concerns Aspergillus parasiticus. As to the kind of experiment: Antifungal activity against Aspergillus parasiticus MTCC 8850 at 150 ug/ml after 48 hrs by agar well diffusion method. The test is classed as functional. As to conditions: MTCC 8850, 48 h, read-out: IZ. In short, it runs like this:
as §3

The subject of the next test is MCF7. As to the kind of experiment: Anticancer activity against human MCF7 cells assessed as cell viability after 48 hrs by MTT microcultured tetrazolium assay. The note with it: MCF7, 48 h. It is filed as functional, cell-based. In outline:
(§4)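 MTT-microcultured tetrazolium viability read-out in MCF-7 and HepG2 cells exposed to test samples. Surviving fraction was plotted against drug concentration to give survival curves, and IC50 was taken from these curves.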
For orientation: Tetrazolium dyes change colour on reduction, which living cells bring about.

In a further test the test system is HepG2. As to the kind of experiment: Anticancer activity against human HepG2 cells assessed as cell viability after 48 hrs by MTT microcultured tetrazolium assay. The note with it: HepG2, 48 h. The test is classed as functional, cell-based. In short, it runs like this: as §4
The test system of test [9] is Staphylococcus aureus. As to the kind of experiment: Antibacterial activity against Staphylococcus aureus MTCC 96 at 150 ug/ml after 24 hrs by agar well diffusion assay. As to conditions: MTCC 96, 24 h, read-out: IZ. It is filed as functional. In short, it runs like this: as §2
Test [10] relates to Streptococcus pyogenes. As to the kind of experiment: Antibacterial activity against Streptococcus pyogenes MTCC 1926 at 150 ug/ml after 24 hrs by agar well diffusion assay. The note with it: MTCC 1926, 24 h, read-out: IZ. The test is classed as functional. In outline:
as §2

Test [11] concerns Klebsiella pneumoniae. Nature of the test: Antibacterial activity against Klebsiella pneumoniae MTCC 109 at 150 ug/ml after 24 hrs by agar well diffusion assay. The test is classed as functional. The note with it: MTCC 109, 24 h, read-out: IZ. In outline:
as §2

Test [12] deals with Pseudomonas aeruginosa. As to the kind of experiment: Antibacterial activity against Pseudomonas aeruginosa MTCC 4673 at 150 ug/ml after 24 hrs by agar well diffusion assay. It is filed as functional. The note with it: MTCC 4673, 24 h, read-out: IZ. In outline:
as §2

The test system of test [13] is Candida albicans. Nature of the test: Antifungal activity against Candida albicans MTCC 183 at 30 ug/ml after 48 hrs by agar well diffusion method. The note with it: MTCC 183, 48 h, read-out: IZ. The test is classed as functional. In outline:
as §3

Test [14] deals with Nakaseomyces glabratus. Nature of the test: Antifungal activity against Candida glabrata MTCC3019 at 30 ug/ml after 48 hrs by agar well diffusion method. It is filed as functional. As to conditions: MTCC3019, 48 h, read-out: IZ. In short, it runs like this: as §3
In test [15] the test system is Aspergillus niger. As to the kind of experiment: Antifungal activity against Aspergillus niger MTCC 282 at 30 ug/ml after 48 hrs by agar well diffusion method. The test is classed as functional. As to conditions: MTCC 282, 48 h, read-out: IZ. In outline: as §3
Test [16] relates to Aspergillus parasiticus. Nature of the test: Antifungal activity against Aspergillus parasiticus MTCC 8850 at 30 ug/ml after 48 hrs by agar well diffusion method. As to conditions: MTCC 8850, 48 h, read-out: IZ. It is filed as functional. In short, it runs like this: as §3

For the molecule `CN[C@@H]1[C@H](O[C@H]2[C@H](O[C@H]3[C@H](O)[C@@H](O)[C@H](N=C(N)N)[C@@H](O)[C@@H]3N=C(N)N)O[C@@H](C)[C@]2(O)C=O)O[C@@H](CO)[C@H](O)[C@H]1O` [STREPTOMYCIN], the zone of inhibition at 30 µg/mL with Staphylococcus aureus [1] came out at 22 mm; in the test on Streptococcus pyogenes [2], 21 mm; in the test with Klebsiella pneumoniae [3], 22 mm; in the test on Pseudomonas aeruginosa [4] it was 20 mm.

Take `COc1ccc2c(c1)CCC1=C2N=c2s/c(=C\c3c[nH]c4ccccc34)c(=O)n2C1c1ccc(F)cc1` (stereo not drawn): the zone of inhibition at 150 µg/mL is 8 mm in the test with Candida albicans [5]; 8 mm with Nakaseomyces glabratus [6]; 10 mm with Aspergillus niger [7]; 10 mm with Aspergillus parasiticus [8]; 21 mm with Staphylococcus aureus [9]; 8 mm in the test with Streptococcus pyogenes [10]. In addition, the zone of inhibition at 150 µg/mL was determined as 17 mm in the test with Klebsiella pneumoniae [11] and 21 mm in the test on Pseudomonas aeruginosa [12]. In addition, the half-inhibitory concentration (IC50) with MCF7 was found to be 67.3 µM; in the test on HepG2, 25.8 µM.

Take `COc1ccc2c(c1)CCC1=C2N=c2s/c(=C\c3c(C)[nH]c4ccccc34)c(=O)n2C1c1cccc([N+](=O)[O-])c1` (stereo not drawn): the zone of inhibition at 150 µg/mL in the test on Candida albicans [5] was 17 mm; with Nakaseomyces glabratus [6], 14 mm; in the test with Aspergillus niger [7] it was 20 mm; in the test on Aspergillus parasiticus [8] it was 18 mm; with Staphylococcus aureus [9], 16 mm; with Streptococcus pyogenes [10] it was 15 mm. The zone of inhibition at 150 µg/mL amounted to 14 mm in the test with Klebsiella pneumoniae [11] and 13 mm with Pseudomonas aeruginosa [12]. The IC50 was over 200 µM in the test on MCF7 and 94.5 µM with HepG2.

With `COc1ccc2c(c1)CCC1=C2N=c2s/c(=C\c3c(C)[nH]c4ccccc34)c(=O)n2C1c1ccc(F)cc1` (stereo not drawn), the zone of inhibition at 150 µg/mL with Candida albicans [5] came to 8 mm; in the test with Nakaseomyces glabratus [6], 8 mm; with Aspergillus niger [7], 12 mm; in the test with Aspergillus parasiticus [8], 8 mm; with Staphylococcus aureus [9], 13 mm; in the test with Streptococcus pyogenes [10] it was 8 mm. In addition, the zone of inhibition at 150 µg/mL was determined as 16 mm in the test with Klebsiella pneumoniae [11] and 13 mm in the test on Pseudomonas aeruginosa [12]. For the same molecule, the IC50 with MCF7 was 82.4 µM; in the test on HepG2, 73.8 µM.

In the case of `COc1ccc2c(c1)CCC1=C2N=c2s/c(=C\c3c[nH]c4ccc(Br)cc34)c(=O)n2C1c1ccc(F)cc1` (stereo not drawn), the zone of inhibition at 150 µg/mL in the test with Candida albicans [5] is 8 mm; in the test with Nakaseomyces glabratus [6], 10 mm; in the test with Aspergillus niger [7], 8 mm; with Aspergillus parasiticus [8] it was 8 mm; in the test on Staphylococcus aureus [9] it was 22 mm; in the test on Streptococcus pyogenes [10], 8 mm. For the same molecule, the zone of inhibition at 150 µg/mL in the test on Klebsiella pneumoniae [11] turned out to be 18 mm; in the test with Pseudomonas aeruginosa [12] it was 22 mm. Besides, the half-inhibitory concentration (IC50) stood at 8.96 µM in the test with MCF7 and 22.1 µM with HepG2.

Regarding `COc1ccc2c(c1)CCC1=C2N=c2s/c(=C\c3c[nH]c4ccc(OC)cc34)c(=O)n2C1c1ccc(F)cc1` (stereo not drawn), the zone of inhibition at 150 µg/mL with Candida albicans [5] is 8 mm; with Nakaseomyces glabratus [6], 10 mm; in the test with Aspergillus niger [7] it was 10 mm; with Aspergillus parasiticus [8], 10 mm; in the test on Staphylococcus aureus [9], 8 mm; in the test on Streptococcus pyogenes [10] it was 8 mm. The zone of inhibition at 150 µg/mL with Klebsiella pneumoniae [11] was found to be 15 mm; with Pseudomonas aeruginosa [12], 8 mm. Moreover, the IC50 is 193 µM with MCF7 and 86.8 µM in the test with HepG2.

On to `Cc1[nH]c2ccccc2c1/C=c1\sc2n(c1=O)C(c1ccc(Cl)cc1)C1=C(N=2)c2ccccc2CC1` (stereo not drawn), for which the zone of inhibition at 150 µg/mL in the test with Candida albicans [5] stood at 16 mm; with Nakaseomyces glabratus [6], 19 mm; in the test with Aspergillus niger [7], 14 mm; with Aspergillus parasiticus [8], 14 mm; with Staphylococcus aureus [9], 13 mm; in the test on Streptococcus pyogenes [10], 8 mm. The zone of inhibition at 150 µg/mL turned out to be 8 mm with Klebsiella pneumoniae [11] and 17 mm in the test on Pseudomonas aeruginosa [12]. Further, the half-maximal inhibitory concentration (IC50) with MCF7 was 166 µM; with HepG2, 69.8 µM.

In the case of `Clc1ccccc1C(c1ccccc1)(c1ccccc1)n1ccnc1` [CLOTRIMAZOLE], the zone of inhibition at 30 µg/mL in the test with Candida albicans [13] came to 24 mm; with Nakaseomyces glabratus [14], 22 mm; in the test on Aspergillus niger [15] it was 20 mm; in the test on Aspergillus parasiticus [16], 20 mm.
